Measurements: paper PMC9233146 (Cell chemical biology, 2022)
Blank lines part the entries; values can stand above or below the compound they belong to.

Assays:
recombinant FECH [1] = target: T1, recombinant FECH (Homo sapiens, UniProt P22830); experiment: FECH enzymatic activity assay; format: biochemical; conditions: for inhibitory activity against recombinant FECH: qualitative
T1 sequence (P22830 55-423): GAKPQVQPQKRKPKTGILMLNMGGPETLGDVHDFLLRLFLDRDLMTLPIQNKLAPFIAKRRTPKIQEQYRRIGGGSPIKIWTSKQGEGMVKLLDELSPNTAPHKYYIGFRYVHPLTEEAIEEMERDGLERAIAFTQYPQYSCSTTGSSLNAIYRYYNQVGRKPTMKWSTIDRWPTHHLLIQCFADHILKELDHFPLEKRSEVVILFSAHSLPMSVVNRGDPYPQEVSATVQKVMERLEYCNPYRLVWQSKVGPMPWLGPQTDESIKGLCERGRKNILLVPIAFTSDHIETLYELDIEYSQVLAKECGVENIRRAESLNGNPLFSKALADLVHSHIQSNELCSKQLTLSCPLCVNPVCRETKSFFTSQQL

[2] = tested on: Human Retinal Endothelial Cell (HREC); experiment: HREC proliferation assay; format: cell-based; conditions: 48 hour treatment, qualitative
recombinant FECH [3] = target: T1, recombinant FECH; experiment: 4e-FECH enzyme kinetic analysis; format: biochemical; conditions: vs. substrate mesoporphyrin IX; Vmax consistent, KM increased
[4] = tested on: iCEC2 choroidal endothelial cells; experiment: iCEC2 proliferation assay; format: cell-based, human; conditions: 48 hour treatment
[5] = tested on: choroidal neovascularization
[6] = tested on: COXIV subunit I expression in HRECs; experiment: Immunoblot for hemoprotein COXIV subunit I; format: cell-based, human; conditions: 16 hours, dose dependent (10, 30 or 100 μM)
Summary of the method: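 HRECs were treated 16 h with test compound (10, 30 or 100 μM), a reference FECH inhibitor (10 μM) or DMSO. Arms were: 6 h pretreatment with 100 μM succinylacetone or water, or after treatment, medium replaced by EBM-2 with 0.2% serum and 10 μM hemin. Lysate protein (40 μg) was run on 12% SDS-PAGE and PVDF, probed with anti-COX4I1 (1:1000) and β-actin (1:2000). n=3 biological.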

[7] = tested on: FECH activity in HRECs (PPIX accumulation); experiment: Protoporphyrin IX buildup assay; format: cell-based, human; conditions: highest dose, co-treated with 5-ALA, 3 hour treatment, vs. DMSO
PPIX and heme in HRECs = experiment: Porphyrin and heme analysis; format: cell-based, human; conditions: 30 μM 4e ± 1 mM 5-ALA
Summary of the method: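 HRECs were grown to 80% confluence and serum-starved overnight. Cells received DMSO or 30 μM test compound for 1 h, then 1 mM 5-ALA or water for a further 2 h. They were pelleted in cold PBS and frozen. Heme and porphyrins were quantified by a core facility following its posted protocols. n=3.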

ARPE19 cells [8] = experiment: ARPE19 proliferation assay; format: cell-based, human; conditions: 48 hour treatment
HRECs [9] = experiment: Scratch wound migration assay; format: cell-based, human; conditions: 8 hour treatment, dose dependent
Summary of the method: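 HRECs were grown to confluence in 96-well plates at 37°C, scratched down the well centre with a pipette tip, and treated with test compound. Brightfield images were taken at 8 h. Cells migrating into the scratch were counted manually in six images per treatment and normalised to DMSO. Replicate runs were live-imaged. n=4 technical.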

HRECs [10] = experiment: Matrigel-based tube formation assay; format: cell-based, human; conditions: 8 hour treatment, qualitative
Summary of the method: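 Matrigel was solidified 20 min at 37°C. HRECs were added at 15,000/well in EGM-2 and dosed with test compound in DMSO. Tubes were watched by brightfield every 2 h and imaged at 8 h. Total tubule length from six images per treatment was normalised to DMSO controls. n=6 technical.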

HRECs [11] = experiment: In vitro apoptosis assays; format: cell-based, human; conditions: 16 hour treatment, 10, 30 and 100 μM
Summary of the method: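 HRECs on coated chamber slides, 70% confluent, were treated 16 h with vehicle, test compound (10, 30, 100 μM), or positive controls (1 μM staurosporine for caspase, 10 μM DNase I for TUNEL). After 4% PFA fixation: Triton permeabilisation, anti-cleaved caspase-3 (1:200, overnight, 4°C), fluorescent secondary and Hoechst; or a Click-iT TUNEL kit. Stained cells were counted as % of nuclei in three 40x fields. Three biological repeats.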

[12] = target: dopamine D2 receptor DRD2S (Homo sapiens, UniProt P14416); experiment: SafetyScan off-target analysis, DRD2S; format: cell-based
ARPE19 cells [13] = conditions: ref Basavarajappa et al., 2017; cited from earlier work
[14] = tested on: Human Retinal Endothelial Cell (HREC); conditions: HRECs; ref Basavarajappa et al., 2017; cited from earlier work
HRECs [15] = conditions: ref Basavarajappa et al., 2017; cited from earlier work
HRECs [16] = conditions: ref Basavarajappa et al., 2017; cited from earlier work; remark: listed apart in the source
[17] = recombinant FECH activity assay

Sequence of dopamine D2 receptor DRD2S (P14416 1-414 isoform P14416-2): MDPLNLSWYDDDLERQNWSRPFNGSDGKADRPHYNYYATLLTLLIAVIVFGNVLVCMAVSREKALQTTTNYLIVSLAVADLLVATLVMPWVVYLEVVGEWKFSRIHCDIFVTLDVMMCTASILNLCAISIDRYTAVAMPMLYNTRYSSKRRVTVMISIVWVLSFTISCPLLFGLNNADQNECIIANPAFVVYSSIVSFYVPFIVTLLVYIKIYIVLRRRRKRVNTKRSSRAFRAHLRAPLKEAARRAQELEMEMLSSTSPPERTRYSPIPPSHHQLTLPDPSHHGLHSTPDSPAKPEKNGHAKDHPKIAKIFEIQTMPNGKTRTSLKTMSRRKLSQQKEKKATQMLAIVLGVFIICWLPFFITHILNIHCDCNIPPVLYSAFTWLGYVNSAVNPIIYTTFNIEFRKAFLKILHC

Compound: CC(C)(C)c1ccc(-c2nc3[nH]c(CNc4ccc5ccccc5n4)cc(=O)n3n2)cc1 [4e, 2-(4-(tert-Butyl)phenyl)-5-((quinolin-2-ylamino)methyl)-[1,2,4]triazolo[1,5-a]pyrimidin-7(4H)-one]
mode of inhibition (recombinant FECH [3]): competitive inhibition
proliferation of iCEC2 cells [4]: more potent than NMPP
ocular toxicity (fundus images, OCT) ([5]; day 0, 7 and 14 after laser, intravitreal): no obvious signs of toxicity
decrease in lesion volume (agglutinin and GS-IB4 signal, choroidal flat mounts) ([5]; day 14, both tested doses (50 and 100 μM intravitreal)): > 50%
OCT lesion volume relative to control ([5]; day 14, final intravitreal concentrations of 50 μM as well as 100 μM): significantly reduced
leakage on fluorescein angiography (FA) ([5]; day 14, qualitative): smaller
inhibitory activity against recombinant FECH (recombinant FECH [1]): showed inhibitory activity
IC50 value (range in words) (recombinant FECH [1]; [17]): high nanomolar range
COXIV subunit I levels in HRECs [6]: decreased COXIV levels
PPIX accumulation in HRECs [7]: statistically significant PPIX accumulation
HREC proliferation (antiproliferative effect) [2]: anti-proliferative
PPIX level in HRECs (PPIX and heme in HRECs): buildup of FECH substrate PPIX
heme level in HRECs (PPIX and heme in HRECs): decrease in heme
antiproliferative effect on ARPE19 cells (ARPE19 cells [8]): did not have a substantial antiproliferative effect
HREC migration (HRECs [9]): blocked the migration ability
HREC tube formation (HRECs [10]): blocked tube formation of HRECs
apoptosis in HRECs (cleaved caspase-3, TUNEL) (HRECs [11]): did not lead to apoptosis
EC50 [12]: 98 µM

Compound: N-methylprotoporphyrin [NMPP]
proliferation of iCEC2 cells [4]: antiproliferative
FECH activity inhibition (recombinant FECH [1]; 10 μM, positive control in the screen): completely inhibited
IC50 (recombinant FECH [1]; [17]): 0.45 µM
proliferation of ARPE19 cells (ARPE19 cells [13]): did not block proliferation
GI50 [14]: 30 µM
inhibition of HREC tube formation, active concentrations (HRECs [15]): single-digit micromolar concentrations
inhibition of HREC migration, active concentrations (HRECs [16]): single-digit micromolar concentrations

Second part, led by results:

inhibitory activity against recombinant FECH (recombinant FECH [1]): potent FECH inhibitors
Compound: CCCc1cc(=O)n2nc(CNc3ccc(Cl)cc3)nc2[nH]1 [5f, 2-(((4-Chlorophenyl)amino)methyl)-5-propyl-[1,2,4]triazolo[1,5-a]pyrimidin-7(4H)-one]

inhibitory activity against recombinant FECH (recombinant FECH [1]): strongest inhibitory activity
Compound: CCCc1cc(=O)n2nc(CNc3ccc(F)c(Cl)c3)nc2[nH]1 [5i, 2-(((3-Chloro-4-fluorophenyl)amino)methyl)-5-propyl-[1,2,4]triazolo[1,5-a]pyrimidin-7(4H)-one]
HREC proliferation (antiproliferative effect) [2]: did not affect HREC proliferation

inhibitory activity against recombinant FECH (recombinant FECH [1]): strongest inhibitory activity
Compound: CCCc1cc(=O)n2nc(CNc3ccc(F)c(F)c3)nc2[nH]1 [5k, 2-(((3,4-Difluorophenyl)amino)methyl)-5-propyl-[1,2,4]triazolo[1,5-a]pyrimidin-7(4H)-one]
HREC proliferation (antiproliferative effect) [2]: did not affect HREC proliferation

IC50 value (range in words) (recombinant FECH [1]; [17]): high nanomolar range
Compound: CCCc1cc(=O)n2nc(CNc3ccc(C)cc3)nc2[nH]1 [5c, 5-Propyl-2-((p-tolylamino)methyl)-[1,2,4]triazolo[1,5-a]pyrimidin-7(4H)-one]
HREC proliferation (antiproliferative effect) [2]: anti-proliferative
HREC tube formation (HRECs [10]): blocked tube formation of HRECs
